Source: PubChem (several laboratories)
M1 antag: antagonists of rat M1 muscarinic receptor; CHO-M1 cells, Fluo-4 calcium, ACh EC80 antagonist mode; stronger effect = lower value; B-score at 10 µM; hit rate 3.4% among 64,000;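 active = calcium fluorescence response, raw or row-and-column corrected B-score, differing from the plate sample mean either way at a set confidence level, mostly lower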
JNK3 blocker: blocks human JNK3 kinase activity; P53779; purified JNK3 kinase activity, HTS; inhibition, % at 8 µM; hit rate 0.61% among 60,000; AID 746; in the data active = inhibition above about 17%
Her2 expr inh: lowers expression of human Her2 kinase | P04626 | SKBR-3 HER2 protein level, AlphaScreen, 18-24 h; stronger effect = lower value | HER2 level % of control, % at 10 µM | hit rate 0.69% among 65,000 | AID 645;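 active = HER2 level under 5% of the carrier-only control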;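 also: lower value means stronger loss of Her2 protein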
M1 ag: activates the M1 muscarinic receptor; CHO-M1 cells, Fluo-4 calcium fluorescence, agonist mode; stronger effect = higher value; B-score at 10 µM; hit rate 3% among 64,000; AID 626;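 active = fluorescence rise, raw or as B-score row- and column-corrected plate score, outside the 99.7% band of its plate's samples, either direction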
BAP1 inh: inhibitors of human BAP1 deubiquitinase. Q92560. recombinant BAP1, Ub-AMC hydrolysis fluorescence kinetic; stronger effect = lower value. calls only at 20 µM. hit rate 0.48% among 72,000. AID 436;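 active = activity remaining at or below 50% of control, provided the compound also passes the data quality filters; inactive = the rest, including low values that fail the filters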
Target sequence (Q92560 whole entry, looked up): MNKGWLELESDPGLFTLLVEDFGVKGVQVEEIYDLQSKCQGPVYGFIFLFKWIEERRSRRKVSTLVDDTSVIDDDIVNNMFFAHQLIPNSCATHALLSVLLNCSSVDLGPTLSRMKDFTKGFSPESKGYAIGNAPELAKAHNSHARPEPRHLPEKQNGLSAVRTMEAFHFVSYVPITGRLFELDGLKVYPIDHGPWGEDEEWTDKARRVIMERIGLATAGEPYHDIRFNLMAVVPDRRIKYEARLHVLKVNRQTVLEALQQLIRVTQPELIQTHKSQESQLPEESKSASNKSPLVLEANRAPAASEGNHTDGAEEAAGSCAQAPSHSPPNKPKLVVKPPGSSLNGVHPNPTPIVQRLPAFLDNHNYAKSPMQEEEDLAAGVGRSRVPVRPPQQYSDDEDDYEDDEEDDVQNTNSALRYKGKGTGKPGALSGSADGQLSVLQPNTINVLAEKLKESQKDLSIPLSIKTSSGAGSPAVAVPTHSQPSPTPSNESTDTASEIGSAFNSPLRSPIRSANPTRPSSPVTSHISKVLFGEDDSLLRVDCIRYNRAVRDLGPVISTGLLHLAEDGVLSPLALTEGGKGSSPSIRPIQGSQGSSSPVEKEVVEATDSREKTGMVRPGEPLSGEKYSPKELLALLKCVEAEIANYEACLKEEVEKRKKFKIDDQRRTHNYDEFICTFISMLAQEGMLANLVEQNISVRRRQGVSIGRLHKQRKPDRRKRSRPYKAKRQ
HEK293 NFkB inh: inhibitors of the PMA/ionomycin-induced NF-kB reporter in HEK293 cells; HEK-293 NF-kB luciferase reporter, luminescence; inhibition, % at 3 µM; hit rate 0.21% among 62,000; AID 465;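 active = inhibition above the mean of all tested compounds plus 3 SD, cut at about 40% in these data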
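System – HEK-293 cells with stable firefly luciferase reporter driven by four HIV NF-kB elements · Doses – one dose, 3 µM · Schedule – 1 h compound pre-incubation, 16 h PMA/ionomycin at 37 °C · Technique – luminescence from luciferase substrate reagent · Measure – percent inhibition normalized per plate to DMSO and reference-inhibitor controls · Replicates – tested once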
Large screens that a line does not name were inactive. Shown are actives, neighbours in structure and some others; about 6.6% of the full set was active somewhere.

COc1cc(NS(=O)(=O)c2ccc(C)cc2)c2ncccc2c1	Her2 expr inh -5.2
CCOC(=O)c1sc2nc3c(cc2c1N)COC(C)(C)C3	none
CCOC(=O)c1c(C)n(C)c2ccc(OCC(O)Cn3c(C)nc4ccccc43)cc12 (configuration not stated)	M1 ag 2.1
CC(C)C[C@H](NC(=O)Nc1ccc(S(N)(=O)=O)cc1)C(=O)O	none (no result: M1 antag, M1 ag)
Fc1ccc(C2C=C(c3cccs3)Nc3nnnn32)cc1 (configuration not stated)	none (no result: M1 antag, JNK3 blocker, Her2 expr inh, M1 ag, HEK293 NFkB inh)
CCCCOC(=O)C1=C(C)NC2=C(C(=O)CC(C)(C)C2)C1c1ccc(OC)c(OC)c1OC (configuration not stated)	none (no result: M1 antag, JNK3 blocker, Her2 expr inh, M1 ag, HEK293 NFkB inh)
Cc1ccc(C)c(N(CC(=O)N(C)C)S(C)(=O)=O)c1	M1 antag 1.3
O=C(O)C1=CC(=C(c2ccc(O)c(C(=O)O)c2)c2ccc(O)c(C(=O)O)c2)C=CC1=O	BAP1 inh active (no result: M1 antag, JNK3 blocker, Her2 expr inh, M1 ag, HEK293 NFkB inh)
Nc1nc2n(n1)C(c1ccco1)CC(c1ccccc1)N2 (configuration not stated)	none
CCOC(=O)c1[nH]cnc1C(=O)O	none
CCOC(=O)C(NC(C)=O)(N1CCOCC1)C(F)(F)F (configuration not stated)	none
CCOc1cccc2c1NC(C)(C)c1sn(-c3ccc(C)c(C)c3)c(=S)c1-2	none (no result: M1 antag, JNK3 blocker, Her2 expr inh, M1 ag, HEK293 NFkB inh)
Cc1ccc(S(=O)(=O)NCCC(=O)Oc2cc3oc(=O)cc(CCl)c3cc2Cl)cc1	none (no result: M1 antag, JNK3 blocker, Her2 expr inh, M1 ag, HEK293 NFkB inh)
Cc1nc(NC2=NCN(CCc3ccccc3)CN2)nc2ccccc12	M1 antag -9
CCOc1ccc(CNc2ccc3c(c2)ncn3C)cc1	Her2 expr inh -17.4
CC(C)n1c(SCc2ccc(Cl)cc2)nc2c1c(=O)[nH]c(=O)n2C	Her2 expr inh -55
CCOC(=O)CSc1nc(N)nc(C)c1Br	none
CC1CCCN(c2ncnc3c2cnn3-c2ccc(Cl)cc2)C1 (configuration not stated)	HEK293 NFkB inh 71.0
CC1(c2ccc(OC(F)F)cc2)NC(=O)N(CC(=O)Nc2ccc3c(c2)OCO3)C1=O (configuration not stated)	M1 ag 23
CCC(C)Nc1c(N)c(=O)oc2ccccc12 (configuration not stated)	none (no result: M1 antag, JNK3 blocker, Her2 expr inh, M1 ag, HEK293 NFkB inh)
CCN1CCN(c2ncnc3c2cnn3-c2ccc(Cl)cc2)CC1	M1 antag -1.37
Cc1ccc(S(=O)(=O)N2CCN(C(=O)N3CCOCC3)C2C)cc1 (configuration not stated)	Her2 expr inh -30.0
O=S(=O)(CCn1cccc1)CCn1cccc1	M1 antag 2.2 (no result: JNK3 blocker)
CC(=O)OCc1c(F)c(F)c(-n2nc(C)cc2C)c(F)c1F	none
CCc1c(C)c(C#N)c2nc3ccccc3n2c1N(C)C	M1 antag 2.29
O=c1c2ccccc2nc2n1CCCCN2	JNK3 blocker 21
O=C(Cn1cnc2ccccc21)OCC(=O)N1CCCc2ccccc21	M1 ag -2.4
CCOC(=O)CNC(=O)CSc1ncnc2c1cnn2Cc1ccccc1	Her2 expr inh -18
COc1cc(C(=S)N2CCCCC2)ccc1OCC(=O)N1CCCC1	none
Cn1nc(CC(=O)Nc2ccc(N3CCN(C(=O)OC(C)(C)C)CC3)cc2)c2ccccc2c1=O	HEK293 NFkB inh 45
COc1ccc(CNC(=O)C(NS(=O)(=O)c2ccc3c(c2)CCCN3C(C)=O)C(C)C)cc1 (configuration not stated)	none
COCCn1c(SCC(=O)Nc2nc(C)c(Cl)cc2Cl)nc2ccccc21	none
Cc1nn(-c2ccccc2)c2c1C(O)n1c(nc3ccccc31)S2 (configuration not stated)	JNK3 blocker 18.6
Cc1ccc(S(=O)(=O)Nc2ccccc2C(=O)Nc2ccccc2C(=O)Nc2ccccc2)cc1	none (no result: M1 antag, JNK3 blocker, Her2 expr inh, M1 ag, HEK293 NFkB inh)
O=C(c1cccc2c1-c1ccccc1/C2=N/O)N1CCCCC1	JNK3 blocker 26
Cc1ccc(CNC(=O)c2cc3c(-c4ccc(Cl)cc4)nn(C)c3s2)o1	Her2 expr inh -17.5
O=C(NC(=O)c1cccc(OC(F)(F)C(F)F)c1)OC1CCS(=O)(=O)C1 (configuration not stated)	M1 antag -19, M1 ag 22
CCOC(=O)c1c(N)n[nH]c1-c1ccc(OC)cc1	JNK3 blocker 18
COc1cccc2c(=O)n(CC(=O)N3CCCc4ccccc43)ccc12	none
O=C(CN1CCC(c2nc3ccccc3s2)CC1)NCc1cccs1	Her2 expr inh -13
Cc1nc2ccccc2nc1N1CCCCC1	none
Nc1c(Nc2ccc(C(=O)O)cc2)c2ccccc2oc1=O	none (no result: M1 antag, JNK3 blocker, Her2 expr inh, M1 ag, HEK293 NFkB inh)
O=C(OC(c1ccccc1)c1nccc2ccccc12)c1ccc(Cl)cc1 (configuration not stated)	none (no result: M1 antag, JNK3 blocker, Her2 expr inh, M1 ag, HEK293 NFkB inh)
